# Assay outcomes from PubChem.
# PME-1 primary: PME-1 inhibitors via competitive probe labeling, primary screen, biochemical, fluorescence polarization, FP-Rh probe, HTS. Protein phosphatase methylesterase 1 (Homo sapiens), Q9Y570. recombinant PME-1. inhibition, % at 5.9 µM. 320,000 compounds, 0.53% hits. AID 2130, 2009;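 active means inhibition above the campaign mean of all compounds plus 3 SD, cut at about 26% in these data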;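 further: competitive labeling of PME-1 active site by serine hydrolase directed probe; 0% = PME-1 with DMSO and 100% = wells lacking PME-1 enzyme; inhibitors block probe labeling so polarization falls and inhibition rises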
# HTRA1 inhibitor: HTRA1 serine protease inhibitors, primary screen, biochemical, fluorescence polarization, HTS; Q92743; recombinant HTRA1, FP-rhodamine activity-based probe; inhibition, % at 5.96 µM; AID 504803, 2011; 340,000 compounds, 0.5% hits; in the data active means inhibition above about 36%;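 further: 0% = enzyme with DMSO and 100% = wells lacking enzyme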
# Target sequence (Q92743 whole entry, looked up): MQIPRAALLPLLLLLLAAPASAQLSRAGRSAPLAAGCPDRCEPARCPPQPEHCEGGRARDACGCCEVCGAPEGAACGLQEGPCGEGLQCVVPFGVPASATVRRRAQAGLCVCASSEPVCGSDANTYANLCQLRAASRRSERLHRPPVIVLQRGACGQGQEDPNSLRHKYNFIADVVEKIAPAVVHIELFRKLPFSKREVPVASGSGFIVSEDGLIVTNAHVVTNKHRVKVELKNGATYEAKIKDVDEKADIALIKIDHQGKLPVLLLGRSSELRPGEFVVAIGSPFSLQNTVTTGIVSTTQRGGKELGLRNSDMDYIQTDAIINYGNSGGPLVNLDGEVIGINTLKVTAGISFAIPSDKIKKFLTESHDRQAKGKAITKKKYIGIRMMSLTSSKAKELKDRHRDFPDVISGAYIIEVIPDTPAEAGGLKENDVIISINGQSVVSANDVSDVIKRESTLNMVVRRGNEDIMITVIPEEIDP
# Fam108B counter: mouse Fam108B serine hydrolase inhibitors, primary screen, counter-screen for RBBP9 inhibitor project, biochemical, fluorescence polarization; inhibition, % at 9.51 µM; recombinant Fam108B, FP-Rh probe fluorescence polarization; 300,000 compounds, 0.33% hits;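 active means inhibition above the screen mean inhibition plus 3 SD, computed separately per campaign, cut at about 18% in these data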;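 further: inhibitors lower polarization as less probe binds the enzyme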
# TCR CD3 inh: inhibitors of human TCR-CD3 interaction, primary screen, biochemical, fluorescence, TAMRA-labeled TCR probe. T-cell receptor (TCR). inhibition, % at 9.4 µM. 360,000 compounds, 0.37% hits;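 further: recombinant mutant TCR 2C K166C tagged with TAMRA read by polarization; 0% = receptor in buffer alone and 100% = receptor with positive control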
# mABHD4 FP: ABHD4 inhibitors, primary screen, biochemical, fluorescence polarization, mouse. AID 720543, 2013. 370,000 compounds, 0.54% hits. purified mABHD4, FP-Rh probe fluorescence polarization. inhibition, % at 8.92 µM;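 active means inhibition exceeding the mean over every tested compound plus 3 SD, cut at about 30% in these data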;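 further: 0% = plate median of compound wells and 100% = S159A mutant with DMSO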
#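 Material: mouse ABHD4 enzyme, wild type; Benchmarks: S159A mutant high control, sample median low control; Buffer or medium: HEPES pH 7.0, NaCl, Pluronic buffer; Signal: fluorescence polarization; Read-out: percent inhibition of probe binding, normalized to plate controls; Timing: pre-incubation 45 min, probe exposure 60 min, at 25 °C; Dosing: 8.92 µM, single dose.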
# SIAE primary: human SIAE inhibitors, primary screen, biochemical, fluorescence polarization, FP-Rh probe, 1536-well HTS; SIAE FP-Rh probe binding; inhibition, % at 9.66 µM; 370,000 compounds, 0.69% hits; AID 1053197, 2014;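 active means inhibition above a cutoff: mean of compounds within the control limits plus 3 SD of those, cut at about 17% in these data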;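 further: 0% = plate median of compound wells and 100% = probe without SIAE protein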
# HTRA1 conf: HTRA1 protease inhibitors, retest, confirmation, biochemical, fluorescence polarization | shares compounds with HTRA1 inhibitor | recombinant HTRA1, FP-rhodamine activity-based probe | inhibition, % at 5.96 µM | 1,600 compounds, 66% hits | AID 540248, 2011;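 active means mean inhibition over three repeats above a set limit taken from the earlier primary screen, cut at about 37% in these data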;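 further: 0% = HTRA1 with DMSO and 100% = wells lacking HTRA1; inhibitors block probe binding so polarization drops and inhibition rises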
# BSA probe FL: compounds interfering with TAMRA-BSA probe, counter-screen for TCR-CD3 interaction inhibitor project, biochemical, fluorescence, TAMRA-labeled BSA; shares compounds with TCR CD3 inh; TAMRA-labeled BSA probe fluorescence counterscreen; inhibition, % at 9.4 µM; 1,200 compounds, 10% hits; in the data active means inhibition above about 23%;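 further: 0% = buffer low control and 100% = reference high control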
# TCR-CD3 inh conf: TCR-CD3 interaction inhibitors, retest, confirmation, biochemical, fluorescence, TAMRA-labeled TCR probe. TAMRA-labeled TCR probe fluorescence binding assay. AID 652036, 2013. shares compounds with TCR CD3 inh. 1,200 compounds, 48% hits. inhibition, % at 9.4 µM
# ABHD4 confirm: ABHD4 inhibitors, retest, confirmation, biochemical, fluorescence polarization, mouse. purified mABHD4, FP-Rh probe fluorescence polarization. shares compounds with mABHD4 FP. inhibition, % at 8.92 µM. 1,800 compounds, 55% hits. AID 720658, 2013;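 active means mean inhibition across replicates above the hit cutoff set in the primary screen, cut at about 30% in these data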;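 further: 0% = wild-type ABHD4 with DMSO and 100% = catalytically dead S159A mutant with DMSO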
# SIAE inh conf: human SIAE inhibitors, retest, confirmation, biochemical, fluorescence polarization, FP-Rh probe, triplicate; shares compounds with SIAE primary; SIAE FP-Rh activity-based probe; inhibition, % at 9.66 µM; 2,300 compounds, 13% hits; AID 1117263, 2014;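 active means mean inhibition of the replicates above the hit cutoff set in the primary screen, cut at about 17% in these data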;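 further: 0% = SIAE with DMSO and probe and 100% = probe without SIAE; inhibitors lower polarization as more probe stays unbound to SIAE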
# * = called active by the depositor; x = not tested or not shown. Compounds with a hit are over-represented: about 1.8% of the library has one in this group of screens. Unless noted, no stated cut-off is given here; in the data, active means inhibition above about 19%; inactive means the rest.
SMILES,PME-1 primary,HTRA1 inhibitor,Fam108B counter,TCR CD3 inh,mABHD4 FP,SIAE primary,HTRA1 conf,BSA probe FL,TCR-CD3 inh conf,ABHD4 confirm,SIAE inh conf
COC(=O)c1c(C(=O)OC)c2cccc3cc(-c4ccccc4)c4ccc1c4n32,16.9,38.6*,7.5,9.5,35.9*,8.2,57.6*,x,x,34.7*,x
COCCCN1C(=O)[C@H](CC(=O)NCC2CCCCC2)[C@]2(C(=O)OC)CCCCC=C12,x,x,x,x,2.2,-4.3,x,x,x,x,x
COc1ccc(-c2nn(-c3ccccc3)cc2/C=N/NS(=O)(=O)c2ccccc2)cc1,3.3,-51.9,12.7,0.6,-34.2,-32.1,x,x,x,x,x
C=CCn1cc(/C=N/Nc2nc3ccccc3[nH]2)c2ccccc21,2.9,40.7*,14.2,-0.7,24.6,56.1*,42.5*,x,x,x,53.1*
Cc1ccc(S(=O)(=O)Nc2nc3ccccc3nc2NCc2ccco2)cc1,6.8,43.4*,0.8,67.0*,54.8*,22.8*,-5.9,-2.2,3.0,-4.9,1.6
CC1=CC(C)(C)N2C(=O)C(=Nc3ccc(O)cc3)c3cccc1c32,44.4*,53.2*,16.0,42.4*,59.7*,21.6*,9.7,4.8,1.2,28.0,6.7
O=C1C=C(O)c2c(O)cc(O)c(O)c2C1=O,10.3,77.8*,15.8,63.5*,84.0*,50.6*,55.9*,-3.0,64.2*,56.9*,10.0
Cc1ccc(S(=O)(=O)NCc2ccc3c(c2)cc(C)n3C)cc1,4.2,40.3*,-1.5,42.2*,59.7*,28.5*,10.9,5.6,6.2,0.8,2.9
Cn1c(=O)c(C(=O)Nc2ncccc2O)c(O)c2ccccc21,0.1,-0.1,10.1,15.7,0.0,9.3,x,x,x,x,x
CCN(CC)Cc1cc(Nc2c3ccccc3nc3c4ccccc4n(C)c23)cc(CN(CC)CC)c1O,x,38.0*,x,8.7,33.3*,17.5*,17.9,x,x,x,4.0
Cc1ccc(N=Cc2cccc(O)c2O)c(C)c1,24.3,84.0*,8.2,9.5,48.9*,20.1*,42.8*,x,x,29.9*,8.3
CCOC(=O)c1nc(Nc2ccc(Nc3ccccc3)cc2)c2ccccc2n1,x,45.6*,x,2.3,21.3,22.3*,59.8*,x,x,x,3.3
O=C(Nc1ccc(O)cc1)C1CC=CCC1 (configuration not stated),14.3,47.7*,9.1,17.6,25.8,22.7*,42.0*,x,x,x,14.7
CC(=O)NC(c1ccc2ccccc2c1)c1ccc2cccnc2c1O (configuration not stated),2.3,51.7*,4.1,-0.2,21.6,27.3*,67.7*,x,x,x,26.6*
CCOc1cc(C=O)ccc1OCCn1c([N+](=O)[O-])cnc1C,2.1,29.2,8.8,11.8,1.7,1.5,x,x,x,x,x
O=C(N/N=C/c1ccc(-c2ccccc2Cl)o1)c1ccccc1,-18.8,-18.9,-17.8,2.0,-7.4,6.3,x,x,x,x,x
O=C1C=CC(=O)c2c(O)c(N3CCN(CCOCCO)CC3)c(Br)c(O)c21,x,31.3,x,75.3*,46.4*,24.2*,x,1.2,48.3*,72.2*,15.2
S=C(Nc1cccc2ccccc12)Nc1cccc2ccccc12,x,4.3,x,0.3,24.7,8.8,x,x,x,x,x
O=C(O)[C@@H]1[C@H]2C[C@H]3c4[nH]c5ccccc5c4CCN3C[C@@H]2CC[C@@H]1O,-7.2,45.5*,-6.6,45.6*,39.2*,24.4*,7.2,7.9,5.3,31.7*,15.0
Oc1ccc(NCc2ccccc2OCc2ccccc2)cc1,23.6,49.3*,5.2,26.4*,80.8*,39.5*,25.1,0.4,-1.0,27.4,5.3
O=C(O)/C=C\C(=O)Nc1ccc(N2CCN(c3ccc(Cl)c(Cl)c3)CC2)cc1,-1.5,56.8*,3.7,30.1*,39.1*,26.6*,5.3,-3.0,0.2,22.0,2.6
CCCCN1CN2Cc3cc(OC)ccc3C2CS1(=O)=O (configuration not stated),x,x,x,x,2.3,-0.6,x,x,x,x,x
CCCCNC(=O)c1ccc2nc(-c3ccco3)c(-c3ccco3)nc2c1,2.9,53.5*,8.0,23.0*,60.4*,26.8*,39.0*,-8.7,15.6,52.1*,7.9
Cc1cc2cc(CNC(=O)Nc3ccc(Cl)c(Cl)c3)ccc2n1C,-8.7,40.8*,-7.7,72.3*,37.9*,33.3*,13.2,3.1,5.5,-11.7,-8.7
O=C(Nc1nccs1)C1CC=CCC1 (configuration not stated),-1.6,-10.3,1.9,-1.1,6.3,2.8,x,x,x,x,x
SMILES,PME-1 primary,HTRA1 inhibitor,Fam108B counter,TCR CD3 inh,mABHD4 FP,SIAE primary,HTRA1 conf,BSA probe FL,TCR-CD3 inh conf,ABHD4 confirm,SIAE inh conf
Nc1cc(N)cc(-c2nc3ccccc3[nH]2)c1,32.2*,46.8*,17.4,-7.6,12.2,31.2*,20.9,x,x,x,5.3
Cc1c(C(=O)OCC(O)=C(C#N)c2nc3ccccc3[nH]2)oc2ccc(Br)cc12,x,2.4,x,-1.4,11.0,3.7,x,x,x,x,x
O=C1[C@@H](C2CCCCC2)[C@@H]2c3ccccc3C=NN2[C@@H]2c3ccccc3C=NN12,x,x,x,x,-1.8,1.3,x,x,x,x,x
Oc1ccc2ccccc2c1/C=C/c1ccc2c(Br)cc(Br)c(O)c2n1,x,66.3*,x,-8.9,33.8*,22.6*,68.6*,x,x,21.5,15.9
CCCCC(=Nc1ccc(N)cc1)C1=C(O)C(C(=O)OC)C(C)(C)CC1=O (configuration not stated),40.8*,63.9*,13.4,49.6*,71.5*,44.4*,9.4,13.5,9.4,15.9,7.6
CCN1/C(=C/C=C/c2oc3ccc(-c4ccccc4)cc3[n+]2CC)Oc2ccc(-c3ccccc3)cc21,72.1*,113.9*,-10.9,104.7*,71.6*,68.0*,108.3*,152.1*,57.6*,89.0*,12.0
O=C(NNC(=O)c1nn(-c2ccc(F)cc2)ccc1=O)c1ccc(Cl)cc1,-4.1,x,0.6,2.3,3.7,-2.4,x,x,x,x,x
CCCCCCn1c(=O)[nH]c2nc3cc(N)c(C)cc3nc2c1=O,x,64.2*,x,10.9,49.3*,17.7*,15.0,x,x,39.0*,8.7
CC1(C(=O)Nc2ccc3c(c2)OCO3)CC1(Cl)Cl (configuration not stated),1.0,3.9,3.8,6.0,-5.0,-4.0,x,x,x,x,x
